# GSTO1 inh – counter-screen for RBBP9 inhibitors: inhibitors of human GSTO1. recombinant GSTO1, activity-based probe fluorescence polarization. inhibition, % at 5.96 µM. P78417. 300,000 tested, 1.1% active;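 active means inhibition above the campaign mean inhibition plus 3 SD, cut at about 35% in these data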;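 further: 0% = GSTO1-1 with DMSO and 100% = wells lacking GSTO1-1 enzyme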
# Target sequence (P78417 whole entry, looked up): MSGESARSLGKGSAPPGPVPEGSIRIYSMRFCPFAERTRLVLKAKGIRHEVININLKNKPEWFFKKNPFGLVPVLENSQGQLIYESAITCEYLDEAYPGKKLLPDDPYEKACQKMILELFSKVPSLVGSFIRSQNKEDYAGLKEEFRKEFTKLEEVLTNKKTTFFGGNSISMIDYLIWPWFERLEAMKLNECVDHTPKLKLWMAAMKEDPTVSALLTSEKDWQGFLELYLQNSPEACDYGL
# TDP2 inh – TDP2 (human) inhibition, absorbance primary screen. AID 720702. inhibition, % at 12.8 µM. 370,000 tested, 0.34% active. recombinant TDP2, T5PNP hydrolysis, p-nitrophenol absorbance 415 nm. O95551;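 active means inhibition above the mean of all tested compounds plus 3 SD, set per campaign, cut at about 25% in these data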;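 further: 0% = DMSO with enzyme and 100% = buffer with substrate but no TDP2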
#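 test system = human TDP2 enzyme | input = TDP2 enzyme at 120 nM final | medium = 50 mM Tris-HCl pH 7.5 with Mg2+, KCl, DTT, BSA | also added = T5PNP substrate, 5 mM | times = 2 h at 37 °C | technique = epi absorbance | benchmarks = high control without enzyme, low control DMSO plus TDP2 | replication = each compound tested once, singlicate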
# PRMT1 inh – blocks human protein arginine methyltransferase 1; recombinant PRMT1, activity-based probe fluorescence polarization; inhibition, % at 2.79 µM; 370,000 tested, 1.3% active; Q99873;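 active means inhibition above about 21% made by adding two undisclosed values, limit read from the data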
# Target sequence (Q99873 whole entry, looked up): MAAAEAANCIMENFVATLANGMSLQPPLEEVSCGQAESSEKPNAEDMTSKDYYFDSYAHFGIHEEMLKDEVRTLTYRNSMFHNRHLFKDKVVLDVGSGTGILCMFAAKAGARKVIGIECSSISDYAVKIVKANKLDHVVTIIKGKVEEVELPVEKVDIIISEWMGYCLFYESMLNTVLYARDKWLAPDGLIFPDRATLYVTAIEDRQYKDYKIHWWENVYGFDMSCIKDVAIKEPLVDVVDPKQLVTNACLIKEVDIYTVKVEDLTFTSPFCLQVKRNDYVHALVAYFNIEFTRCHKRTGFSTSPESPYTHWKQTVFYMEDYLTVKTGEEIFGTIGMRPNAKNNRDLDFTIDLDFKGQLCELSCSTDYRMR
# E coli Lon inh – inhibitors of E. coli Lon protease; P0A9M0; purified E. coli Lon protease, fluorescence polarization; inhibition, % at 7.94 µM; 360,000 tested, 0.42% active; AID 602123; in the data active means inhibition above about 13%, passing the limit was not always enough;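 further: 0% = enzyme with probe and DMSO and 100% = no enzyme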
# PAD4 FP inh – inhibitors of human PAD4; Q9UM07; recombinant PAD4, RCA probe fluorescence polarization; inhibition, % at 6.36 µM; 330,000 tested, 0.41% active;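 active means percent inhibition above a cutoff equal to the mean of all tested compounds plus 3 SD, cut at about 15% in these data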;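 further: 0% = PAD4 with RCA probe and DMSO and 100% = probe without PAD4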
# GSTO1 confirm – GSTO1 (human) inhibition, confirmation; shares compounds with GSTO1 inh; recombinant GSTO1, probe fluorescence polarization; inhibition, % at 5.96 µM; 2,400 tested, 54% active; AID 2176;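 active means inhibition above the primary screen's cutoff, its mean inhibition plus 3 SD, cut at about 35% in these data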;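 further: loss of polarization as inhibitors block binding of rhodamine sulfonate ester activity probe; 0% = GSTO1 with DMSO and 100% = wells lacking GSTO1 enzyme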
# GSTO1 ABPP inh – GSTO1 (human) inhibition by gel ABPP; shares compounds with GSTO1 inh; recombinant GSTO1, gel ABPP SE-Rh probe fluorescence; inhibition, % at 1 µM; 130 tested, 30% active; AID 463110;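 active means inhibition of the enzyme GSTO1 above about 75%, limit read from the data; inactive means inhibition below that limit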
# * hit, by the source's call; / = not tested or not shown. An excerpt weighted towards active compounds, which were near 2.5% of everything screened.
SMILES,GSTO1 inh,TDP2 inh,PRMT1 inh,E coli Lon inh,PAD4 FP inh,GSTO1 confirm,others
O=C(N/N=C/c1c[nH]c2ccccc12)c1ccc(O)c(O)c1,39.6*,-18.6,11.8,11.5,0.4,10.7,
Cc1cc(C)n(-c2ncc3c(n2)N(CCO)CCOC3=O)n1,7.3,8.0,-0.6,1.8,0.9,/,
O=C(Nc1cccc(Cl)c1)c1ccc(=O)[nH]n1,2.4,2.5,-1.8,0.8,-3.9,/,
COc1cc(CN2CCN(Cc3ccc(SC)cc3)CC2)cc(OC)c1O,4.7,5.0,2.0,4.5,1.4,/,
CCn1c(COc2ccccc2)nnc1SCC(=O)Nc1ccc(Oc2ccccc2)cc1,/,0.6,0.2,/,/,/,
Oc1cccc(-c2nc3ccccc3s2)c1,13.9,-4.4,1.5,3.9,-1.0,/,
CCSc1nnc(NC(=O)C(C(F)(F)F)C(F)(F)F)s1,38.5*,-9.1,3.0,5.4,-4.8,48.2*,
CCOC(=O)N1CCN(C(=O)CCl)CC1,77.2*,-3.5,3.7,2.5,2.7,91.9*,
Cn1c(-c2ccc3c(c2)OCO3)cnc1NCc1ccccc1,0.9,-0.5,0.5,-7.4,4.0,/,
COc1cc(OC)c2ccc(=O)oc2c1C(CC(=O)N1CCCC1)c1ccc2c(c1)OCO2 (stereo unspecified),8.3,2.9,4.3,-13.5,-1.0,/,
Cc1cc(C)c(NC(=O)CN2C(=O)NC3(CCCCC3)C2=O)c(Cl)c1,54.3*,/,/,-0.7,0.1,32.8,
Cc1ccc(C)c(C(=O)OCC(=O)Nc2cccc(S(=O)(=O)N3CCCCC3)c2)c1,/,-1.7,-0.7,6.8,-8.1,/,
O=C(O)/C=C\C(=O)Nc1ccc(N2CCN(c3cccc(Cl)c3)CC2)cc1,44.9*,-2.7,6.0,-2.2,3.0,7.3,
CCc1nc(N2CCN(C(=O)CCl)CC2)c2c3c(sc2n1)CC(C)CC3 (stereo unspecified),63.2*,0.2,3.6,-3.8,2.4,78.7*,GSTO1 ABPP inh=51.0
COc1cc(NCCCCCCCN)c2ncccc2c1,45.5*,/,/,-4.6,26.8*,59.8*,
Cc1ccc(S(=O)(=O)N(CC2CO2)c2cccc([N+](=O)[O-])c2)cc1 (stereo unspecified),96.7*,1.8,-1.0,-15.3,-1.5,96.6*,GSTO1 ABPP inh=59.0
CNC(=S)N/N=C/c1c(C(=O)OC)cnn1-c1ccc(Cl)cc1,/,3.5,0.1,/,/,/,
O=c1[nH]c(=S)[nH]c2c1C(c1ccc(F)cc1)OC(C1CCCCC1)C2 (stereo unspecified),/,3.2,-1.2,-10.3,/,/,
CC(=O)Oc1c(I)cc(I)cc1C(=O)Nc1ccc(Cl)cc1,-16.6,-2.2,5.8,-7.8,2.9,/,
Cc1cc2nc(CCl)cc(=O)n2[nH]1,103.8*,1.0,-2.3,4.5,2.7,92.7*,GSTO1 ABPP inh=54.0
CCOCCCn1c(SCc2ccccc2)nnc1-c1ccncc1,3.6,8.0,3.7,-0.4,-4.8,/,
O=C(O)c1cccc(-c2ccc(/C=N/NC(=O)c3cccnc3)o2)c1,-0.7,2.5,5.5,-1.8,0.7,/,
CO[C@H]1/C=C/O[C@@]2(C)Oc3c(C)c(O)c4c(O)c(c(C=NN5CCN(C)CC5)c(O)c4c3C2=O)NC(=O)/C(C)=C\C=C\[C@H](C)[C@H](O)[C@@H](C)[C@@H](O)[C@@H](C)[C@H](OC(C)=O)[C@@H]1C,62.3*,-5.2,2.0,-3.4,-0.9,54.7*,
Cc1ccc(-c2csc3nc4cc(C(=O)NC5CCC(O)CC5)ccc4c(=O)n23)cc1 (stereo unspecified),38.9*,12.7,1.0,-4.8,-2.1,21.5,
COC(=O)[C@]12C[C@H](CC(=O)N3CCC(c4ccccc4)CC3)C(=O)N(Cc3cccc4ccccc34)C1=C[C@H](C(C)C)O[C@@H]2C1CC1,/,-1.8,0.2,/,/,/,
SMILES,GSTO1 inh,TDP2 inh,PRMT1 inh,E coli Lon inh,PAD4 FP inh,GSTO1 confirm,others
C#CCNC(=O)C[C@H]1C[C@@]2(C(=O)OC)C(=C[C@H](C(C)(C)C)O[C@@H]2C)N(Cc2ccco2)C1=O,/,-1.1,2.7,/,/,/,
O=C1C=CC(=O)C(C2=C3C(=O)N(CCc4ccccc4)CC(=O)N3CCC2)=C1,74.6*,-0.5,88.2*,/,-0.7,6.8,
Cc1cc(C)cc(C(=O)OCCCN(C)C2CN(Cc3cn(Cc4ccccc4C(F)(F)F)nn3)S(=O)(=O)C2)c1 (stereo unspecified),/,-7.4,0.8,/,/,/,
O=C(CSc1nnc(-c2ccncc2)n1Cc1ccco1)c1ccc(Cl)cc1,32.2,-5.0,6.6,-8.7,-6.0,/,
COC[C@H]1CCCN1c1ccc2c(c1)O[C@H](C)CCN(C1CC1)S2(=O)=O,/,-3.2,6.0,/,/,/,
CC(C)OCCCNC1=C(Cl)C(=O)c2ccccc2C1=O,63.9*,0.0,0.6,6.9,-10.9,8.9,
CN1CCN(c2ncnc3c2ncn3[C@H]2CN(Cc3ccc(C(=O)O)cc3)C[C@@H](CO)O2)CC1,/,0.3,2.2,-7.8,/,/,
Cc1ccccc1NC(=O)Cc1nc(CCl)cs1,93.1*,-16.9,9.7,-9.3,-1.2,95.1*,GSTO1 ABPP inh=74.0
CCc1c(O)nc(SCC(=O)Nc2ccccc2)n(-c2ccccc2)c1=O,2.8,-3.6,17.5,-11.7,5.6,/,
O=c1c2c3c(sc2nc(NCCO)n1CCc1ccccc1)CCCCC3,-8.3,-15.5,3.0,-0.7,5.9,/,
Cn1c(=O)oc2cc(NC(=O)CCl)ccc21,76.0*,-4.9,6.8,10.5,-3.7,86.7*,
OCC1OCOC2C(CO)OCOC12 (stereo unspecified),/,7.5,1.0,-5.2,/,/,
Cc1cccc(CN2CCN(C(=O)CCl)CC2)c1,96.2*,14.5,-0.6,-1.0,-1.5,99.0*,GSTO1 ABPP inh=61.0
COc1ccc(CCNC(=O)Nc2ccc3c(c2)[C@]2(CC(=O)N(CC(C)C)C2c2ccccc2)C(=O)N3C)cc1OC (stereo partly specified),/,-5.5,-5.3,/,/,/,
Cc1nnc2c(SC(C)C)nc3ccccc3n12,41.6*,-9.1,-3.3,1.6,-0.2,5.3,
CC1CCCCC1N(C(=O)c1cc(C2CC2)on1)C1CCCCC1 (stereo unspecified),/,0.1,5.3,/,/,/,
O=[N+]([O-])c1ccccc1/C=N/n1c(-c2cccnc2)n[nH]c1=S,4.7,9.4,1.2,9.1,5.5,/,
COc1ccc(C(=O)Nc2ccc(Cl)c(S(=O)(=O)Nc3ccccc3OC)c2)cc1,-23.2,-2.4,-1.4,-4.8,1.5,/,
O=C(OCC(=O)N1CCCC1=O)c1nc(Cl)c(Cl)c(Cl)c1Cl,39.9*,-8.0,3.5,-6.4,-5.2,24.1,
Cc1nn(-c2ccc(Cl)cc2)c2[nH]c(CCl)cc(=O)c12,96.5*,-14.1,-2.2,0.1,-1.1,97.9*,GSTO1 ABPP inh=72.0
C=CCN1[C@H](C#N)[C@@H](c2ccc(C#Cc3cccc(OC)c3)cc2)[C@H]1CO,/,8.8,0.8,/,/,/,
Oc1ccc(-c2nc(-c3ccc(O)c(O)c3)cs2)cc1,47.3*,-3.1,19.5,9.2,0.7,5.5,
Cc1cc(C)c[n+](C2=C([O-])c3ccccc3C(=O)/C2=N\S(=O)(=O)c2cccs2)c1,80.8*,0.1,-2.2,0.2,-15.6,87.5*,

# High-throughput results deposited in PubChem BioAssay by The Scripps Research Institute Molecular Screening Center.
